Laboratory results: ChEMBL document CHEMBL1137414, “3'-Substituted 7-halogenoindirubins, a new class of cell death inducing agents” (J Med Chem, 2006)

Key:
[1] = target: Cyclin-dependent kinase 5/CDK5 activator 1 (Homo sapiens, UniProt Q00535+Q15078); test: (§1) Inhibition of mammalian CDK5/p25; assay type: protein-complex assay
Summary of the method: (§2)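 Recombinant CDK5 and p25, each expressed in E. coli as GST fusions and affinity-purified on glutathione agarose, mixed in equal amounts. Phosphate incorporation onto P81 paper read by scintillation counting, blank subtracted. Activity taken as % of uninhibited. IC50 from dose-response curves.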

SH-SY5Y [2] = test: Death of human SH-SY5Y cells in absence of 20 uM Q-VD-OPh by MTS reduction assay; assay type: functional, cell-based
SH-SY5Y [3] = test: Survival of human SH-SY5Y cells after 48 hrs by MTS reduction assay; assay type: functional, cell-based
SH-SY5Y [4] = test: Death of human SH-SY5Y cells in presence of 20 uM Q-VD-OPh by MTS reduction assay; assay type: functional, cell-based
SH-SY5Y [5] = test: Survival of human SH-SY5Y cells at 25 uM by MTS reduction assay; assay type: functional, cell-based
Summary of the method: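 Viability was read by MTS reduction and expressed as percent of untreated cells, as the average ± SE of three independent measurements, representative of two independent experiments.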

SH-SY5Y [6] = test: Death of human SH-SY5Y cells at 25 uM after 48 hrs by LDH release assay; assay type: functional
Summary of the method: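 SH-SY5Y human neuroblastoma cells were grown in DMEM with 2 mM L-glutamine, antibiotics and 10% FCS at 37 °C under 5% CO2. […] Lactate dehydrogenase release was measured 48 h after addition and expressed as percent cell death.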

SH-SY5Y [7] = test: Survival of human SH-SY5Y cells after 24 hrs by MTS reduction assay; assay type: functional, cell-based
[8] = target: Cyclin-dependent kinase 5/CDK5 activator 1 (Homo sapiens, UniProt Q00535); test: as §1; assay type: protein-complex assay; summary of the method: as §2
Sequence of Cyclin-dependent kinase 5/CDK5 activator 1 (Homo sapiens, UniProt Q00535) (Q00535 whole entry): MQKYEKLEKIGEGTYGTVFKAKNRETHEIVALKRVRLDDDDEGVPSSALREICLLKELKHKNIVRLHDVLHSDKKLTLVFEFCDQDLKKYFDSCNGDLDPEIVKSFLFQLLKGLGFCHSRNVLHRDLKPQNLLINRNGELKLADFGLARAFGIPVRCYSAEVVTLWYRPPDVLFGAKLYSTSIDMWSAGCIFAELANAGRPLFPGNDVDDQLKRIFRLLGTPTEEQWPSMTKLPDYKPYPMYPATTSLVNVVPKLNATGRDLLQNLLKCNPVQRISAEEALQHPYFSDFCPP
Sequence of Cyclin-dependent kinase 5/CDK5 activator 1 (Homo sapiens, UniProt Q00535) (Q15078 whole entry, further chain): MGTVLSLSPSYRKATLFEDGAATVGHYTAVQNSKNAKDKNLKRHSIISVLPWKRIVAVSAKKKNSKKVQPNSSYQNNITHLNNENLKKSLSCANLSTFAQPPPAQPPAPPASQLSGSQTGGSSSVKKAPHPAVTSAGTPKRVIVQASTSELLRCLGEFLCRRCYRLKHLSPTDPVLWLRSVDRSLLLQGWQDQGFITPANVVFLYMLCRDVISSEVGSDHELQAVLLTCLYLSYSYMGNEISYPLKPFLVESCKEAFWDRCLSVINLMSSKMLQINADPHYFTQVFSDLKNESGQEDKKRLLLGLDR

[9] = Inhibition of starfish CDK1/cyclin B in presence of 15 uM ATP; design: species or system Marthasterias glacialis
[10] = target: Glycogen synthase kinase-3 (Homo sapiens, UniProt P49840+P49841); test: Inhibition of porcine brain GSK3alpha/beta; conditions: Sus scrofa
Sequence of Glycogen synthase kinase-3 (P49840 whole entry, looked up): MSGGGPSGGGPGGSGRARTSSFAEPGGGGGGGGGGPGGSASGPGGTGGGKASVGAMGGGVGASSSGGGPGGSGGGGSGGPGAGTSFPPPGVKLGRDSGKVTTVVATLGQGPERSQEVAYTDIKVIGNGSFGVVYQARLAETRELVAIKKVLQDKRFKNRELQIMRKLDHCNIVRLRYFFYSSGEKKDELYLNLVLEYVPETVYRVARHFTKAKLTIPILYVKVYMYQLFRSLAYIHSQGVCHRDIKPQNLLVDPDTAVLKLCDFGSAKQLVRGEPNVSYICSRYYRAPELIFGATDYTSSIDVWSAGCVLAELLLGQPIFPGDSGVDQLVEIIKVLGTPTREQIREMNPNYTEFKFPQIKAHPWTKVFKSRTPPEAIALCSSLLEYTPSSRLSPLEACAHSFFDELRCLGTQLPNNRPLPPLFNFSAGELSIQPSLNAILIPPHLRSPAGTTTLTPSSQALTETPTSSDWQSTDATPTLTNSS
Sequence of Glycogen synthase kinase-3 (P49841 whole entry, looked up): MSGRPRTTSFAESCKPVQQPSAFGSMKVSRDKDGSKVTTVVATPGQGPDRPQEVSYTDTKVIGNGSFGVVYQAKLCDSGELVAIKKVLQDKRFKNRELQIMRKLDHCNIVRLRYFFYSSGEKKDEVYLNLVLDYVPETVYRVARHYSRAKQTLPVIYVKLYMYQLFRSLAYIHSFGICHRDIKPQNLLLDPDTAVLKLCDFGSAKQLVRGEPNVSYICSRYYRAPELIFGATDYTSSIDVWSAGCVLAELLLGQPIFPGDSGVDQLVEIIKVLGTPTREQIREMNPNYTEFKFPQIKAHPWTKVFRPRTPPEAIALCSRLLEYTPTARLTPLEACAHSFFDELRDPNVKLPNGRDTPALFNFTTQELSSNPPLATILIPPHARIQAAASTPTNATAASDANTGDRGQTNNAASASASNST

BP8 = test: Survival of […] AhR -/- BP8 cells after 48 hrs by MTS reduction assay; assay type: functional, cell-based
F1 (hepatoma cell line) = test: Survival of mouse F1 cells after 48 hrs by MTS reduction assay; conditions: F1
PC-3 = test: Survival of human PC3 cells after 48 hrs by MTS reduction assay; assay type: functional, cell-based
Huh-7 = test: Survival of human Huh7 cells after 48 hrs by MTS reduction assay; assay type: functional, cell-based
HEK293 = test: Survival of human HEK293 cells after 48 hrs by MTS reduction assay; assay type: functional, cell-based
A549 = test: Survival of human A549 cells after 48 hrs by MTS reduction assay; assay type: functional, cell-based
HT-29 = test: Survival of human HT29 cells after 48 hrs by MTS reduction assay; assay type: functional, cell-based; conditions: ht-29
MDA-MB-231 = test: Survival of human MDA-MB-231 cells after 48 hrs by MTS reduction assay; assay type: functional, cell-based
Summary of the method: (§3)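 Viability read by MTS reduction. IC50 taken from dose-response curves, triplicate measurements. HCT116 grown in McCoy's 5A with 10% FCS. MDA-MB-231 grown in DMEM with 10% FCS and seeded at 7500 cells/well.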

HCT-116 = test: Survival of human HCT116 cells after 48 hrs by MTS reduction assay; assay type: functional, cell-based; summary of the method: as §3
[11] = Survival of mouse F1 cells after 48 hrs by MTS reduction assay; conditions: Mus musculus, F1, 48 h
[12] = Homo sapiens, SH-SY5Y, read-out: IC50

Sequence of Cyclin-dependent kinase 5/CDK5 activator 1 (Homo sapiens, UniProt Q00535+Q15078) (Q00535 whole entry, the tested form may be a part): as the sequence (Q00535 whole entry) above
Sequence of Cyclin-dependent kinase 5/CDK5 activator 1 (Homo sapiens, UniProt Q00535+Q15078) (Q15078 whole entry, the tested form may be a part): as the sequence (Q15078 whole entry, further chain) above

Row | Compound | IC50 [1] | IC50 (SH-SY5Y [2]; [12]) | IC50 (SH-SY5Y [3]; sh-sy5y) | IC50 (SH-SY5Y [4]; Homo sapiens, SH-SY5Y) | Survival (SH-SY5Y [5]) | Activity (SH-SY5Y [6]) | IC50 (SH-SY5Y [7]; sh-sy5y) | IC50 (BP8; bp8) | IC50 (F1 (hepatoma cell line)) | IC50 (PC-3; pc-3) | IC50 (Huh-7; huh-7) | IC50 (HEK293; hek293) | IC50 (A549; a549) | IC50 (HT-29) | IC50 (MDA-MB-231; mda-mb-231) | IC50 (HCT-116; hct-116) | IC50 (SH-SY5Y [2]; sh-sy5y, read-out: IC50) | further results
1 | CN(C)CCO/N=C1/C(c2c(O)n(C)c3c(Br)cccc23)=Nc2ccccc21 | > 10 µM | 6.4 µM | 5.5 µM | > 25 µM | 49% | 33% | > 25 µM |  |  |  |  |  |  |  |  |  |  | 
2 | Oc1[nH]c2c(Br)cccc2c1C1=Nc2ccccc2/C1=N\OCCN1CCCC1 | > 10 µM | 2 µM | 2.3 µM | > 25 µM | 13% | 14% | 3.6 µM |  |  |  |  |  |  |  |  |  |  | 
3 | O=Nc1c(-c2c(O)[nH]c3c(Cl)cccc23)[nH]c2ccccc12 |  | 10 µM |  | 11 µM |  | 92% |  |  |  |  |  |  |  |  |  |  |  | IC50 [8]: 6 µM; IC50 (SH-SY5Y [3]; Homo sapiens, SH-SY5Y, 48 h): 12 µM; viability at 25 µM (SH-SY5Y [5]; Homo sapiens, SH-SY5Y, read-out: Survival): 7%; IC50 (SH-SY5Y [7]; Homo sapiens, SH-SY5Y, 24 h): 14 µM; IC50 [9]: 3.7 µM; IC50 [10]: 21 µM
4 | Oc1[nH]c2c(Br)cccc2c1C1=Nc2ccccc2/C1=N\OCCN1CCNCC1 | > 10 µM |  | 6.2 µM |  | 3% | 94% | 10.5 µM | 5.6 µM | 1.7 µM | 6.1 µM | 5.3 µM | 5 µM | 5.9 µM | 6.3 µM | 5.3 µM | 5.4 µM |  | IC50 (SH-SY5Y [2]): 10 µM; IC50 (SH-SY5Y [4]; sh-sy5y): 10.3 µM
5 | CN(C)CCO/N=C1/C(c2c(O)[nH]c3c(Br)cccc23)=Nc2ccccc21 | > 10 µM |  | 2 µM |  | 1% | 86% | 4.1 µM | 19.5 µM | 5.5 µM | 27.2 µM | 19.6 µM | 14.4 µM | 21.8 µM | 21.8 µM | 26.4 µM | 6.5 µM | 1.5 µM | 
6 | Cn1c(O)c(C2=Nc3ccccc3/C2=N\OCCN2CCCC2)c2cccc(Br)c21 | > 10 µM |  | 5 µM |  | 15% | 78% | 7.8 µM | 18.8 µM | 5.6 µM | 21.6 µM | 18.8 µM | 21.4 µM | 21 µM | 19.8 µM | 26.8 µM | 13.6 µM | 6.1 µM | IC50 (SH-SY5Y [4]; sh-sy5y): > 25 µM
7 | CN(C)CCO/N=C1/C(c2c(O)n(C)c3c(Br)cccc23)=Nc2ccccc21.Cl |  |  |  |  | 4% | 80% |  |  |  |  |  |  |  |  |  |  | 11 µM | IC50 (BP8; Mus musculus, BP8, 48 h): 19 µM; IC50 [8]: > 10 µM; IC50 [11]: 5.4 µM; IC50 (SH-SY5Y [3]; Homo sapiens, SH-SY5Y, 48 h): 9 µM; IC50 (PC-3; Homo sapiens, PC-3, 48 h): 25 µM; IC50 (Huh-7; Homo sapiens, Huh-7, 48 h): 18 µM; IC50 (HEK293; Homo sapiens, HEK293, 48 h): 18.8 µM; IC50 (A549; Homo sapiens, A549, 48 h): 20.8 µM; IC50 (SH-SY5Y [7]; Homo sapiens, SH-SY5Y, 24 h): 21 µM; IC50 [9]: > 10 µM; IC50 (MDA-MB-231; Homo sapiens, MDA-MB-231, 48 h): 17.8 µM; IC50 (HCT-116; Homo sapiens, HCT-116, 48 h): 15.7 µM
